Source: ChEMBL document CHEMBL2034962, “Immunosuppressive decalin derivatives from red yeast rice” (J Nat Prod, 2012)
Activity calls are given as the source filed them. No cut-off for these calls is given here.

Key:
[1] = Cytotoxicity against human T lymphocytes at 10 to 100 uM after 72 hrs by MTT assay; settings: t-cell
Procedure, shortened: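 T cells from buffy-coat blood via Ficoll separation, with macrophages removed by adherence. Cultured at 1 × 10^5 cells/well in RPMI 1640 + 10% FBS, n = 3, with 10–100 μM compound for 72 h. MTT (5 mg/mL) added for 4 h, then dissolved in 10% SDS/50% DMF, pH 7.2. A570 read; viability = Atreated/Acontrol × 100.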

T-cell [2] = experiment: Immunosuppressive activity in human T lymphocytes assessed as inhibition of PMA-ionomycin-induced cell proliferation after 72 hrs by BrdU-based ELISA analysis; type: functional
Procedure, shortened: (§1)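 Nonadherent buffy-coat T lymphocytes (Ficoll, adherence-depleted) at 10^5 cells/well in RPMI 1640 + 10% FBS, in triplicate. Costimulated with PMA–ionomycin ± compound (10–100 μM) for 72 h. BrdU added at 10 μM final, 14 h before the end. Incorporation read by ELISA. Lovastatin and simvastatin served as positive controls. Means ± SEM, one-way ANOVA.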

T-cell [3] = experiment: Immunosuppressive activity in human T lymphocytes assessed as inhibition of PMA-ionomycin-induced cell proliferation at 10 to 100 uM after 72 hrs by BrdU-based ELISA analysis; type: functional; procedure, shortened: as §1

C[C@@H]1CC[C@@H]2[C@@H](/C=C/C(=O)O)[C@@H](C)C=C[C@H]2C1 [MONASCUSIC ACID B]
Activity [1]: Non-toxic
inhibition (T-cell [2]): Dose-dependent effect
Activity (T-cell [3]): Active

C[C@H]1C=C2C=C[C@H](C)/C(=C\CC(=O)O)[C@H]2CC1 [MONASCUSIC ACID E]
Activity [1]: Non-toxic
inhibition (T-cell [3]): Active

C[C@@H]1CC[C@@H]2/C(=C/CC(=O)O)[C@@H](C)C=C[C@H]2C1 [MONASCUSIC ACID C]
Activity [1]: Non-toxic
inhibition (T-cell [2]): Dose-dependent effect
Activity (T-cell [3]): Active

C[C@@H]1CC[C@@H]2[C@@H](CCC(=O)O)[C@@H](C)C=C[C@H]2C1 [HEPTAKETIDE]
Activity [1]: Non-toxic
inhibition (T-cell [2]): Dose-dependent effect
Activity (T-cell [3]): Active

C[C@H]1C=C2C=C[C@H](C)[C@H](/C=C/C(=O)O)[C@H]2CC1 [MONASCUSIC ACID D]
Activity [1]: Non-toxic
inhibition (T-cell [2]): Dose-dependent effect
Activity (T-cell [3]): Active

C[C@H]1C=C2C=C[C@H](C)[C@H](CCC(=O)O)[C@H]2CC1 [MONASCUSIC ACID A]
Activity [1]: Non-toxic
inhibition (T-cell [2]): Dose-dependent effect
Activity (T-cell [3]): Active

C[C@H]1C=C2C=C[C@H](C)[C@]3(CCC(=O)O3)[C@H]2CC1 (relative stereo)
Activity [1]: Non-toxic
inhibition (T-cell [3]): Active
